Assay results: ChEMBL document CHEMBL2424574, “Structure-activity relationships and pharmacophore model of a noncompetitive pyrazoline containing class of GluN2C/GluN2D selective antagonists” (J Med Chem, 2013)

Columns and labels:
[1] = biological target: Glutamate receptor ionotropic, NMDA 2B (Rattus norvegicus) (UniProt Q00960); assay: Negative allosteric modulation of recombinant rat GluN2B receptor expressed in Xenopus laevis oocytes at 100 uM by two-electrode voltage clamp method; type: cell-based; details: Oocyte
Method in brief: (§1)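 Two-electrode voltage clamp of Xenopus oocytes expressing rat GluN1 with GluN2A, 2B, 2C or 2D. Holding potential −40 mV in recording solution (mM: 90 NaCl, 1 KCl, 0.5 BaCl2, 0.005 EDTA, 10 HEPES, pH 7.4, 23 °C). Compounds diluted from 20 mM DMSO stocks to 0.05–0.1% final DMSO. IC50 from a Hill fit to the averaged composite concentration–response curve, 5–24 oocytes from 2–4 frogs.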

[2] = biological target: Glutamate receptor ionotropic, NMDA 2A (Rattus norvegicus) (UniProt Q00959); assay: Negative allosteric modulation of recombinant rat GluN2A receptor expressed in Xenopus laevis oocytes at 100 uM by two-electrode voltage clamp method; type: cell-based; details: Oocyte; method in brief: as §1
[3] = biological target: Glutamate receptor ionotropic, NMDA 2C (Rattus norvegicus, UniProt P35439+Q00961); assay: Negative allosteric modulation of recombinant rat GluN2C receptor expressed in Xenopus laevis oocytes by two-electrode voltage clamp method; type: cell-based, Oocyte; method in brief: as §1
[4] = biological target: Glutamate receptor ionotropic, NMDA 2D (Rattus norvegicus, UniProt P35439+Q62645); assay: Negative allosteric modulation of recombinant rat GluN2D receptor expressed in Xenopus laevis oocytes by two-electrode voltage clamp method; type: cell-based, Oocyte; method in brief: as §1
Liver microsomes [5] = assay: Half life in human liver microsomes at 1 uM; type: ADME, Microsome
Method in brief: (§2)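 Human liver microsomes 0.5 mg/mL in 100 mM potassium phosphate pH 7.4 with 5 mM MgCl2 and 1 μM test compound. Preincubated 3 min at 37 °C, then started with 1 mM NADPH, with a testosterone control in parallel. Sampled at 0, 10, 20, 30 and 60 min and quenched in cold acetonitrile/water with formic acid and internal standard. Percent remaining by LC-MS/MS (MRM) versus time 0. t1/2 = 0.693/k from the ln-remaining slope; CLint = k/protein concentration.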

Liver microsomes [6] = assay: Intrinsic clearance in human liver microsomes measured per mg of protein at 1 uM by LC-MS/MS analysis; type: ADME, Microsome; method in brief: as §2
Liver microsomes [7] = assay: Metabolic stability in human liver microsomes assessed as compound remaining at 1 uM after 60 mins by LC-MS/MS analysis; type: ADME, Microsome; details: 1 h; method in brief: as §2
Liver microsomes [8] = assay: Metabolic stability in human liver microsomes assessed as compound remaining at 1 uM after 30 mins by LC-MS/MS analysis; type: ADME, Microsome; details: 0.5 h; method in brief: as §2
Liver microsomes [9] = assay: Metabolic stability in human liver microsomes assessed as compound remaining at 1 uM after 20 mins by LC-MS/MS analysis; type: ADME, Microsome; method in brief: as §2
Liver microsomes [10] = assay: Metabolic stability in human liver microsomes assessed as compound remaining at 1 uM after 10 mins by LC-MS/MS analysis; type: ADME, Microsome; method in brief: as §2
MDCK [11] = assay: Permeability across basolateral to apical side in dog MDCK cells expressing MDR1 assessed as compound recovery at 5 uM after 120 mins by LC-MS/MS analysis; type: ADME, cell-based, Canis lupus familiaris; details: 2 h
Method in brief: (§3)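 MDR1-MDCK monolayers grown to confluence on collagen-coated polycarbonate membranes. Assay buffer was HBSS with 10 mM HEPES and 15 mM glucose, pH 7.4, and the receiver side also held 1% BSA. Monolayers were dosed apically (A-to-B) or basolaterally (B-to-A) at 5 μM, 37 °C, 5% CO2. Donor and receiver were sampled at 120 min, in duplicate, by LC-MS/MS (ESI). Papp and percent recovery were calculated from receiver/donor concentrations.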

MDCK [12] = assay: Apparent permeability across basolateral to apical side in dog MDCK cells expressing MDR1 at 5 uM after 120 mins by LC-MS/MS analysis; type: ADME, cell-based, Canis lupus familiaris; details: 2 h; method in brief: as §3
MDCK [13] = assay: Permeability across apical to basolateral side in dog MDCK cells expressing MDR1 assessed as compound recovery at 5 uM after 120 mins by LC-MS/MS analysis; type: ADME, cell-based, Canis lupus familiaris; details: 2 h; method in brief: as §3
MDCK [14] = assay: Apparent permeability across apical to basolateral side in dog MDCK cells expressing MDR1 at 5 uM after 120 mins by LC-MS/MS analysis; type: ADME, cell-based, Canis lupus familiaris; details: 2 h; method in brief: as §3
[15] = biological target: Glutamate receptor ionotropic, NMDA 2D (Rattus norvegicus) (UniProt Q62645); assay: Negative allosteric modulation of recombinant rat GluN2D receptor expressed in Xenopus laevis oocytes at 100 uM by two-electrode voltage clamp method; type: cell-based; details: Oocyte; method in brief: as §1
[16] = biological target: Glutamate receptor ionotropic, NMDA 2C (Rattus norvegicus) (UniProt Q00961); assay: Negative allosteric modulation of recombinant rat GluN2C receptor expressed in Xenopus laevis oocytes at 100 uM by two-electrode voltage clamp method; type: cell-based; details: Oocyte; method in brief: as §1
[17] = biological target: Glutamate receptor ionotropic, NMDA 2A (Rattus norvegicus, UniProt P35439+Q00959); assay: Negative allosteric modulation of recombinant rat GluN2A receptor expressed in Xenopus laevis oocytes by two-electrode voltage clamp method; type: cell-based, Oocyte; method in brief: as §1
Rattus norvegicus [18] = species on record: Rattus norvegicus; assay: Selectivity ratio of IC50 for recombinant rat GluN2A receptor to IC50 for recombinant rat GluN2D receptor
Method in brief: (§4)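 Rat GluN1 co-expressed with GluN2A, GluN2B or GluN2D in Xenopus oocytes. Two-electrode voltage clamp at −40 mV in 90 NaCl, 1 KCl, 0.5 BaCl2, 0.005 EDTA, 10 HEPES (mM), pH 7.4, 23 °C; final DMSO 0.1–0.05%. IC50s came from Hill fits to averaged composite concentration-response curves (5–24 oocytes, 2–4 frogs). Ratio is GluN2A or GluN2B IC50 over GluN2D IC50.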

Rattus norvegicus [19] = species on record: Rattus norvegicus; assay: Selectivity ratio of IC50 for recombinant rat GluN2B receptor to IC50 for recombinant rat GluN2D receptor; method in brief: as §4
[20] = biological target: Glutamate receptor ionotropic, NMDA 2B (Rattus norvegicus, UniProt P35439+Q00960); assay: Negative allosteric modulation of recombinant rat GluN2B receptor expressed in Xenopus laevis oocytes by two-electrode voltage clamp method; type: cell-based, Oocyte; method in brief: as §1
[21] = biological target: Glutamate receptor ionotropic, NMDA 2D (Homo sapiens, UniProt O15399+Q05586); assay: Inhibition of NMDA GluN2D receptor (unknown origin)
Homo sapiens = species on record: Homo sapiens; assay: Selectivity ratio of IC50 for NMDA GluN2B receptor (unknown origin) to IC50 for NMDA GluN2D receptor (unknown origin)

Glutamate receptor ionotropic, NMDA 2B (Rattus norvegicus), sequence (Q00960 27-1482 limits assumed): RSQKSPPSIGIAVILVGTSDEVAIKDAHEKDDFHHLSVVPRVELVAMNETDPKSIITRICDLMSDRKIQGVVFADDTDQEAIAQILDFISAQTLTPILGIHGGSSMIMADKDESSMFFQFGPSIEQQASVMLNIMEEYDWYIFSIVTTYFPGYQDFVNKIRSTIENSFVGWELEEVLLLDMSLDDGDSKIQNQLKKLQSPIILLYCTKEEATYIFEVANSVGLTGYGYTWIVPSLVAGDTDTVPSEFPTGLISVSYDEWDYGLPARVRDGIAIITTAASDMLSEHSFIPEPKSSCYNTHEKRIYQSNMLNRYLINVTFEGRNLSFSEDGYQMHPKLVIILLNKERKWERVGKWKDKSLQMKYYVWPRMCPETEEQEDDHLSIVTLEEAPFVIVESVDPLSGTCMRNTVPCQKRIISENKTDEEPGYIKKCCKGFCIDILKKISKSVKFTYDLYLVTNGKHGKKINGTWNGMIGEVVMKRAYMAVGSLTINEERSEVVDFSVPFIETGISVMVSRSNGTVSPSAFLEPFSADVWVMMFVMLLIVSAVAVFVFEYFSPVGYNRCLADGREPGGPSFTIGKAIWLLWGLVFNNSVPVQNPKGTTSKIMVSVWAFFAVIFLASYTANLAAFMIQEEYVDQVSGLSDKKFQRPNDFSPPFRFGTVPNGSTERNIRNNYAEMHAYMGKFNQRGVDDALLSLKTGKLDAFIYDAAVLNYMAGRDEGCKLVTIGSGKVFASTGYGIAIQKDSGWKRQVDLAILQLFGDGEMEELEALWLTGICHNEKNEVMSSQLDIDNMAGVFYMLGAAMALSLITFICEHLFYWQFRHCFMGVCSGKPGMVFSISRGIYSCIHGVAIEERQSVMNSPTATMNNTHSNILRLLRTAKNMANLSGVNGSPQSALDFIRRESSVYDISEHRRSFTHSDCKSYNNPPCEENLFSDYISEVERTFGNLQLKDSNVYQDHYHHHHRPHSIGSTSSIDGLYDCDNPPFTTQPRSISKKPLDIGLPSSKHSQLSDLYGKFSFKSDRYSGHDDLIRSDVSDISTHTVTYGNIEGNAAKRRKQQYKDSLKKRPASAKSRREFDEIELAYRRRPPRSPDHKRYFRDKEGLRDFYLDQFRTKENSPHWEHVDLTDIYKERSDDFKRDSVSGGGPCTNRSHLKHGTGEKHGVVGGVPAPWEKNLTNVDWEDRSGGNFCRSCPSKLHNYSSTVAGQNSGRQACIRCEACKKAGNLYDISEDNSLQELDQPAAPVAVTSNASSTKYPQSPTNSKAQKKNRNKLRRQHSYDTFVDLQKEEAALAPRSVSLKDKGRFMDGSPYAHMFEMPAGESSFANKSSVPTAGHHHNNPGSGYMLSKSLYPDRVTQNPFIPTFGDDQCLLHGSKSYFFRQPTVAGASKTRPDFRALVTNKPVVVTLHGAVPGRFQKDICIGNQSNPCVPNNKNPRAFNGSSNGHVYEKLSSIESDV
Glutamate receptor ionotropic, NMDA 2C, sequence (Q00961 whole entry, one chain of several): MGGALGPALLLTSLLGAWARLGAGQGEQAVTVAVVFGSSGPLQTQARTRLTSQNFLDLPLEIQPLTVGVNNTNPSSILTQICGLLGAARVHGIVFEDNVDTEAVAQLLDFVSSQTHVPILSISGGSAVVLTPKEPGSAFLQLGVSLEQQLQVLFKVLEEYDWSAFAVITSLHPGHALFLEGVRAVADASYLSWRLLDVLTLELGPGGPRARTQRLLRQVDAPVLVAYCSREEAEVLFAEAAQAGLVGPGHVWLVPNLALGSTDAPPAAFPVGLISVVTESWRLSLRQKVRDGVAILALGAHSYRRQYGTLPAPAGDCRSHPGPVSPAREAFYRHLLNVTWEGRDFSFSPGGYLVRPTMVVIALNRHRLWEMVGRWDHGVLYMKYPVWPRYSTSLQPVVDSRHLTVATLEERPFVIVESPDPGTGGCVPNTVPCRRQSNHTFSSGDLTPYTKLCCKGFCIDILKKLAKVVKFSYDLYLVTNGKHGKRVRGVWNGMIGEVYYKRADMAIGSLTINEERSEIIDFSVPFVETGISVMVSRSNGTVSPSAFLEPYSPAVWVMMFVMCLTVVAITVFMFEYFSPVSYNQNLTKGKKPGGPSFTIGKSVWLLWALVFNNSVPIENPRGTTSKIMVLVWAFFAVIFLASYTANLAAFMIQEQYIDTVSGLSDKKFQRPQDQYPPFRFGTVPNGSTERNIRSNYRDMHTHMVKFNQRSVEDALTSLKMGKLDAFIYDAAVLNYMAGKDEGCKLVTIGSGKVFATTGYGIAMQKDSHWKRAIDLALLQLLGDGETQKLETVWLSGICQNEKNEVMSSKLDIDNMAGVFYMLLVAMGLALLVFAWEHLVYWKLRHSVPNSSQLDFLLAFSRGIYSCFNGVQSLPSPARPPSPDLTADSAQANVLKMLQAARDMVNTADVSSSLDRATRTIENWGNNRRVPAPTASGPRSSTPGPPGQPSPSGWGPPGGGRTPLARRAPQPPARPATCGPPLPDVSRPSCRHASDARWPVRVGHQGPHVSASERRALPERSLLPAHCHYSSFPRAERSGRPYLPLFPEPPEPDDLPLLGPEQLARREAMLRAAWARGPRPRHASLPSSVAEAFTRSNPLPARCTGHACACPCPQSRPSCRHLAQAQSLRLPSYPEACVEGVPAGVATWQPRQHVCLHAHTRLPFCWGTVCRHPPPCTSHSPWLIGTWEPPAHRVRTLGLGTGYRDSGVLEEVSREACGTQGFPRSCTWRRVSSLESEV
Glutamate receptor ionotropic, NMDA 2C (Rattus norvegicus), sequence (Q00961 20-1237 limits assumed): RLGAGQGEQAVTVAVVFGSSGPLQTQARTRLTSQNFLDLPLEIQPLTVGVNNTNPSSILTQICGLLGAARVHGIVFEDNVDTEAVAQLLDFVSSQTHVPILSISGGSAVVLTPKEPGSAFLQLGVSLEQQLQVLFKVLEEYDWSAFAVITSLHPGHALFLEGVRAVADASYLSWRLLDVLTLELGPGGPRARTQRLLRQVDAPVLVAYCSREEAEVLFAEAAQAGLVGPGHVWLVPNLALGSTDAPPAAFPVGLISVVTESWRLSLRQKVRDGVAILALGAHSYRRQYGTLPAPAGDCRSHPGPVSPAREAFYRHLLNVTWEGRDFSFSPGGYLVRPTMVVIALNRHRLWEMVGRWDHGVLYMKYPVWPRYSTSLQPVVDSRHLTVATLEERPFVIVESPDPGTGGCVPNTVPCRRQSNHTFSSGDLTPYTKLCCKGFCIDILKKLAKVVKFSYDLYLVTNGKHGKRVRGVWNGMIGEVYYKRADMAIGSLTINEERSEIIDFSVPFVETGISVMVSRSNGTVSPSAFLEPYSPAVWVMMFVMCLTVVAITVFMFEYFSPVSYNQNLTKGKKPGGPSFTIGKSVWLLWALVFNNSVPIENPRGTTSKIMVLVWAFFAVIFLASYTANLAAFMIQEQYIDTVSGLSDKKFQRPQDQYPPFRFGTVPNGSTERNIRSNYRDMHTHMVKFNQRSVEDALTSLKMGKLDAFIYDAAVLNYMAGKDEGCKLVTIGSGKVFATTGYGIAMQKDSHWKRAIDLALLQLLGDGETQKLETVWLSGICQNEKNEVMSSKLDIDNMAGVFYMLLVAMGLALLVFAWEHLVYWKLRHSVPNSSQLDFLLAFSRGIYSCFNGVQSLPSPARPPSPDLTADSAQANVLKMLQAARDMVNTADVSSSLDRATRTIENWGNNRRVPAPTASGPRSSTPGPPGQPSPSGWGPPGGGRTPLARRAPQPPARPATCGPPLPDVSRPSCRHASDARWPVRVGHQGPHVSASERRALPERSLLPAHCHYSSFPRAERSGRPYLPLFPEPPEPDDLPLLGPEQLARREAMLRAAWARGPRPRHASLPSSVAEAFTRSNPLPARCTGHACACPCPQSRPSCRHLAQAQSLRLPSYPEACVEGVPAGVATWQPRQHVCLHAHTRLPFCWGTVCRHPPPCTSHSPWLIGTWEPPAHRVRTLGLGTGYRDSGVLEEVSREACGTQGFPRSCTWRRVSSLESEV

Structure (SMILES)	inhibition [1]	inhibition [2]	IC50 [3]	IC50 [4]	also measured
N#Cc1cccc(-c2c(C3=NN(C(=O)CCC(=O)O)C(c4ccc(Cl)cc4)C3)c(=O)[nH]c3ccccc23)c1 (configuration not stated)	< 30%	< 30%	19 µM	13 µM	–
O=C(CCCF)N1N=C(c2c(-c3ccc(Cl)cc3)c3ccccc3[nH]c2=O)CC1c1ccc(Cl)cc1 (configuration not stated)	< 30%	< 30%	–	–	t1/2 (Liver microsomes [5]): 35 min; CLint (Liver microsomes [6]): 40 µL/min/mg; Stability (Liver microsomes [7]): 39%; Stability (Liver microsomes [8]): 49%; Stability (Liver microsomes [9]): 49%; Stability (Liver microsomes [10]): 67%; Drug recovery (MDCK [11]): 67%; Papp (MDCK [12]): 9.52 ×10⁻⁶ cm/s; Drug recovery (MDCK [13]): 43%; Papp (MDCK [14]): 3.88 ×10⁻⁶ cm/s; inhibition [15]: < 30%; inhibition [16]: < 30%
O=C(O)CCC(=O)N1N=C(c2c(-c3ccccc3)c3cc(Cl)ccc3[nH]c2=O)CC1c1ccc(C(=O)O)cc1 (configuration not stated)	< 30%	< 30%	–	–	inhibition [15]: < 30%; inhibition [16]: < 30%
N#Cc1ccc(-c2c(C3=NN(C(=O)CCC(=O)O)C(c4ccc(Cl)cc4)C3)c(=O)[nH]c3ccccc23)cc1 (configuration not stated)	< 30%	–	12 µM	7 µM	IC50 [17]: 156 µM; Ratio IC50 (Rattus norvegicus [18]): 22
O=C(O)CCC(=O)N1N=C(c2c(-c3ccccc3)c3cc(Cl)ccc3[nH]c2=O)CC1c1ccc(Cl)cc1 (configuration not stated)	< 30%	< 30%	5.5 µM	4.5 µM	–
O=C(O)/C=C/C(=O)N1N=C(c2c(-c3ccccc3)c3cc(Cl)ccc3[nH]c2=O)CC1c1ccc(Br)cc1 (configuration not stated)	< 30%	< 30%	2.1 µM	1.4 µM	–
CN(C)c1ccc(C2CC(c3c(-c4ccccc4)c4cc(Cl)ccc4[nH]c3=O)=NN2C(=O)CCC(=O)O)cc1 (configuration not stated)	< 30%	< 30%	39 µM	19 µM	–
COC(=O)/C=C/C(=O)N1N=C(c2c(-c3ccc(Br)cc3)c3ccccc3[nH]c2=O)CC1c1ccc(Cl)cc1 (configuration not stated)	< 30%	< 30%	59 µM	95 µM	–
COC(=O)CCC(=O)N1N=C(c2c(-c3ccccc3)c3cc(Cl)ccc3[nH]c2=O)CC1c1ccc(Br)cc1 (configuration not stated)	< 30%	< 30%	–	–	inhibition [15]: < 30%; inhibition [16]: < 30%
O=C(O)CCC(=O)N1N=C(c2c(-c3ccccc3)c3cc(Cl)ccc3[nH]c2=O)CC1c1ccc2c(c1)OCO2 (configuration not stated)	–	< 30%	23 µM	23 µM	Ratio IC50 (Rattus norvegicus [19]): 4; IC50 [20]: 90 µM
O=C(O)CCC(=O)N1N=C(c2c(O)nc3ccc(Cl)cc3c2-c2ccccc2)CC1c1ccccc1 (configuration not stated)	< 30%	< 30%	–	–	–
O=C(O)CCC(=O)N1N=C(c2c(-c3ccccc3)c3cc(Cl)ccc3[nH]c2=O)CC1c1ccc(Br)cc1 (configuration not stated)	–	< 30%	3.6 µM	3.1 µM	–
COC(=O)CCCN1N=C(c2c(-c3ccc(Cl)cc3)c3ccccc3[nH]c2=O)CC1c1ccc(Cl)cc1 (configuration not stated)	< 30%	< 30%	–	–	inhibition [15]: < 30%; inhibition [16]: < 30%
Cc1ccc2[nH]c(=O)c(C3=NN(C(=O)CCC(=O)O)C(c4ccc(Br)cc4)C3)c(-c3ccccc3)c2c1 (configuration not stated)	–	–	–	–	IC50 [21]: 2.7 µM; Ratio IC50 (Homo sapiens): 41
O=C(O)CCC(=O)N1N=C(c2c(-c3ccc(Br)cc3)c3ccccc3[nH]c2=O)CC1c1ccc(F)cc1 (configuration not stated)	–	–	3.8 µM	2.9 µM	Ratio IC50 (Rattus norvegicus [19]): 26; IC50 [17]: 34 µM; IC50 [20]: 75 µM; Ratio IC50 (Rattus norvegicus [18]): 12
COC(=O)c1ccc(C2CC(c3c(-c4ccccc4)c4cc(Cl)ccc4[nH]c3=O)=NN2C(=O)CCC(=O)O)cc1 (configuration not stated)	< 30%	< 30%	93 µM	–	–
